From ChEMBL document CHEMBL1147130, “Dihydropyridopyrazinones and dihydropteridinones as corticotropin-releasing factor-1 receptor antagonists: structure-activity relationships and computational modeling” (J Med Chem, 2007)

What follows are compounds tested against T1, Corticotropin-releasing factor receptor 1 (Rattus norvegicus, UniProt P35353) (assay: Displacement of [125I]Tyr-o-CRF from CRF1 receptor in rat frontal cortex homogenates).
T1 sequence (P35353 whole entry): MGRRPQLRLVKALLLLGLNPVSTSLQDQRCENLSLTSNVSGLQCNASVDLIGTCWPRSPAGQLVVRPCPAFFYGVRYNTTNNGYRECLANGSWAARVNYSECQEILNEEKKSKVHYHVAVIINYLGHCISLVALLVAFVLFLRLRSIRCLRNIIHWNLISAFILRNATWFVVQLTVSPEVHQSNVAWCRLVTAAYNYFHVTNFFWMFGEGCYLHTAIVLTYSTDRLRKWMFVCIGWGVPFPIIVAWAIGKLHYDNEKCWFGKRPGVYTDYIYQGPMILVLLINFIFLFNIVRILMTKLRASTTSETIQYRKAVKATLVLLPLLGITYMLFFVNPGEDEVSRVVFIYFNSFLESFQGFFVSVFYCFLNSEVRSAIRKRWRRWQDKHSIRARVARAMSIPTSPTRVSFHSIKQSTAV
Format: tissue-based
Procedure, shortened: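 Bound ligand collected by filtration on PEI-treated glass fiber filters and gamma counted. Nonspecific binding defined with 1 µM DMP696.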

Compound | IC50 [nM]
CCCN(CCOC)c1cc(C)nc2c1NC(=O)CN2c1cc(OC)c(OC)cc1C | 43
CCCN(CCOC)c1cc(C)nc2c1NCCN2c1cc(OC)c(OC)cc1C | 87
CCCCN(CC)c1nc(C)nc2c1NC(=O)CN2c1ccc(C(C)=O)cc1C | 713
CCCN(CCOC)c1nc(C)nc2c1NCCN2c1cc(OC)c(OC)cc1C | 210
CCCCN(CC)c1nc(C)nc2c1NCCN2c1ccc(C(C)=O)cc1C | 172
CCCCN(CC)c1nc(C)nc2c1NC(=O)CN2c1ccc(OC)cc1C | 95
CCCCN(CC)c1nc(C)nc2c1NCCN2c1ccc(C#N)cc1C | 102
CCCCN(CC)c1nc(C)nc2c1NC(=O)CN2c1ccc(OC)nc1OC | 60
CCCCN(CC)c1nc(C)nc2c1NC(=O)CN2c1ccc(C#N)cc1C | 573

Stronger by IC50, values ahead:

IC50 [nM] | Compound
11.7 | CCCCN(CC)c1nc(C)nc2c1NCCN2c1ccc(OC)cc1C
8.2 | CCCCN(CC)c1cc(C)nc2c1NCCN2c1ccc(C(C)=O)cc1C
3.3 | CCCCN(CC)c1cc(C)nc2c1NC(=O)CN2c1ccc(C#N)cc1C
2.2 | CCCCN(CC)c1cc(C)nc2c1NCCN2c1ccc(OC)nc1OC
4.2 | CCCCN(CC)c1cc(C)nc2c1NCCN2c1ccc(OC)cc1C
5.8 | CCCCN(CC)c1cc(C)nc2c1NC(=O)CN2c1ccc(C(C)=O)cc1C
3.5 | CCCCN(CC)c1cc(C)nc2c1NCCN2c1ccc(C#N)cc1C
9.9 | CCCCN(CC)c1nc(C)nc2c1NCCN2c1ccc(OC)nc1OC
